Measured values as given in paper PMC6089219 (ACS chemical biology, 2018).

T1: human ALDH1A2 (Homo sapiens, UniProt O94788)
T1 sequence (O94788 27-518): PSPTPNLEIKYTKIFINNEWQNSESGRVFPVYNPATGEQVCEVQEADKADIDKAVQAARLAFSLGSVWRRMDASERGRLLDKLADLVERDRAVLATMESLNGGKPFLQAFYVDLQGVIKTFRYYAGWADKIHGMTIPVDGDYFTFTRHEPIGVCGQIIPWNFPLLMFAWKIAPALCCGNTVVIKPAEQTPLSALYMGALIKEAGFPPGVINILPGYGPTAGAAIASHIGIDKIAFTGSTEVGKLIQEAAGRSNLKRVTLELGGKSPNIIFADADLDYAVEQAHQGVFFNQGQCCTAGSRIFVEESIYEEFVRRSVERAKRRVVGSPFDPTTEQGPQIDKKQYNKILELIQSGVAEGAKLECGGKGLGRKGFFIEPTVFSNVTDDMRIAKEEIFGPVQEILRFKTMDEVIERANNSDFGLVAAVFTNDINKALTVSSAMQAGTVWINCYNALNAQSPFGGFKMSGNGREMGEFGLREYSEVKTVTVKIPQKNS


Experiments:
human ALDH1A2 = molecular target: T1, human ALDH1A2; assay: Differential scanning fluorimetry; type: binding; conditions: for DSF ΔTm (°C); (−) NAD: 200 μM compound, 4 μM ALDH1A2, absence of NAD, single experiment in quadruplicate
Outline: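 Truncated human ALDH1A2 (residues 27–518) expressed in E. coli BL21Star (DE3), His-tag removed by PreScission protease, purified as a tetramer. Fluorescence read at 620 nm (ROX channel) during thermal melt, in quadruplicate. ΔTm taken against unliganded enzyme with 2% DMSO.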

crystal structure = molecular target: the molecule itself; assay: crystal structure

Molecule | DSF ΔTm (°C); (−) NAD (human ALDH1A2) [°C] | further results
O=C(NCCCCCCCCNC(=O)C(Cl)Cl)C(Cl)Cl [WIN18,446, reference compound] | 7.6 ± 0.17 | 
NC(=O)c1ccc[n+]([C@@H]2O[C@H](COP(=O)([O-])OP(=O)(O)OC[C@H]3O[C@@H](n4cnc5c(N)ncnc54)[C@H](O)[C@@H]3O)[C@@H](O)[C@H]2O)c1 [NAD] |  | DSF ΔTm (°C); (+) NAD (human ALDH1A2; 1 mM NAD+ alone, no inhibitor): 2.6 ± 0.04 °C
CS(=O)(=O)c1ccc(-c2nn(-c3ccc(C#N)cc3)cc2C(=O)Nc2cccc(F)c2)cc1 [CM121] | 5.4 ± 0.15 | 
human ALDH1A2 (residues 27-518) (enzyme, UniProt O94788 27-518, looked up) PSPTPNLEIKYTKIFINNEWQNSESGRVFPVYNPATGEQVCEVQEADKADIDKAVQAARLAFSLGSVWRRMDASERGRLLDKLADLVERDRAVLATMESLNGGKPFLQAFYVDLQGVIKTFRYYAGWADKIHGMTIPVDGDYFTFTRHEPIGVCGQIIPWNFPLLMFAWKIAPALCCGNTVVIKPAEQTPLSALYMGALIKEAGFPPGVINILPGYGPTAGAAIASHIGIDKIAFTGSTEVGKLIQEAAGRSNLKRVTLELGGKSPNIIFADADLDYAVEQAHQGVFFNQGQCCTAGSRIFVEESIYEEFVRRSVERAKRRVVGSPFDPTTEQGPQIDKKQYNKILELIQSGVAEGAKLECGGKGLGRKGFFIEPTVFSNVTDDMRIAKEEIFGPVQEILRFKTMDEVIERANNSDFGLVAAVFTNDINKALTVSSAMQAGTVWINCYNALNAQSPFGGFKMSGNGREMGEFGLREYSEVKTVTVKIPQKNS |  | stoichiometry N (crystal structure): 4
